Reference: PubChem BioAssay AID743247 (Broad Institute, 2014)
Screen size: about 350,000 compounds; about 300 (0.086%) were called active. Shown is part of a subset that was picked to be rich in actives. Unmarked numbers belong to inactive results.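 Rule for the calls: active = mean inhibition across replicates of 30% or more, regardless of how many single replicates reach that level; inconclusive = mean under 30% yet at least half of replicates reach 30%; inactive = the rest.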

Test: inhibitors of fibronectin matrix deposition, primary screen, AH1F cells, Alexa488-fibronectin fluorescence, plate reader (AID 743247);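 note: positive control wells lacked labelled fibronectin entirely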
Conditions: AH1F fibroblasts, overnight, at 12.6 µM, hits give high values
In short: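 Material: AH1F fibroblasts assembling fluorescent fibronectin matrix; amount: 10000 AH1F cells/well; medium: DMEM, 2% serum; reagent: Alexa488-fibronectin, 24 nM final in well; dosing: single compound dose, delivered by pin transfer; incubation: 1 h adhesion, overnight exposure; detection: fluorescence after three HBSS washes, excitation 485 nm, emission 525 nm; measure: fibronectin deposition inhibition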

Structure (SMILES)	inhibition
O=C(C[C@@H]1CC[C@@H]2[C@H](COC[C@@H](O)CN2C(=O)c2ccccc2F)O1)N1CCOCC1	-11.5%
C[C@@H](C(=O)N(C)C[C@H]1OCc2ccccc2-c2c(n(C)c3ccccc23)C(=O)N([C@@H](C)CO)C[C@@H]1C)c1ccccc1	-2.51%
O=C(c1cccnc1)N1C[C@H]2[C@@H](c3ccccc31)[C@H](CO)N2C(=O)C1CC1	7.1%
O=C(OCc1ccc(-c2ccccc2)cc1)c1cccc(O)c1	7.52%
COc1cccc(-c2cnc3c(c2)C(=O)N([C@@H](C)CO)C[C@@H](C)[C@@H](CN(C)Cc2ccc(C(=O)O)cc2)O3)c1	-19.8%
CC(C)NC(=O)N(C)C[C@H]1Oc2ccc(N)cc2C(=O)N(C)C[C@@H]1C	0.428%
COc1ccc2c3c(n(C)c2c1)[C@H](CO)NCC31CN(Cc2cc(F)ccc2F)C1	-4.09%
CC(=O)c1ccc(Nc2nc(C(N)c3ccccc3Cl)cs2)cc1 (configuration not stated)	-5.17%
C[C@@H](NC(=O)C[C@@H]1C[C@H]2c3cc(NC(=O)C4CCC4)ccc3O[C@H]2[C@@H](CO)O1)c1ccccc1	17.4%
Cc1ccc(CS(=O)(=O)c2ncc(Cl)c(C(=O)Nc3nnc(C)s3)n2)cc1	0.254%
Cc1ccc(Nc2nnc(SC(C)C(=O)NC3CC3)s2)cc1 (configuration not stated)	9.55%
C[C@H]1CN([C@@H](C)CO)C(=O)c2c(c3ccccc3n2C)-c2ccccc2CO[C@@H]1CN(C)C(=O)Nc1ccnc(N2CCOCC2)c1	4.14%
COc1ccccc1NC(=O)N[C@H]1C=C[C@@H](CC(=O)N[C@@H](C)c2ccccc2)O[C@@H]1CO	-15.6%
O=C(C1CCC1)N1CC2(C1)[C@H](c1ccccc1)[C@H](CO)N2Cc1nccs1	4.67%
O=C(C1CCCCC1)N1CC(=O)N2[C@H](CO)[C@H](c3ccc(-c4ccccc4F)cc3)[C@H]2C1	-7.64%
O=C(C1CCC1)N1CC(=O)N2[C@H](CO)[C@H](c3ccc(C#CCc4ccccc4)cc3)[C@@H]2C1	-13.2%
COc1ccccc1NC(=O)N1[C@@H]2CNC[C@H]1C2c1ccc(-c2ccccc2C)cc1 (some centres not stated)	-3.3%
COCC(=O)Nc1ccc2c(c1)OC[C@H](C)N(C)C[C@H](C)[C@@H](OC)CN(C)C2=O	-14.1%
O=C1N[C@H](c2ccccc2)COCc2cn(nn2)CC[C@@H]1Cc1ccc(Cl)cc1	-8.81%
C[C@H]1CN(C)C(=O)c2cccc(N(C)C)c2O[C@@H]1CN(C)C	-26.9%
Cc1cccc(NC(=O)c2nc(S(=O)(=O)Cc3ccccc3)ncc2Cl)c1	20.9%
CC(=O)N(C)C[C@@H]1Oc2ccc(N)cc2CC(=O)N(C)C[C@H]1C	-1.05%
CO[C@H]1CN(C)C(=O)c2ccc(NC(=O)Nc3ccccc3)cc2OC[C@@H](C)N(C(=O)CC2CC2)C[C@@H]1C	-8.75%

Structure (SMILES)	inhibition
CC(=O)N1[C@H](CO)[C@@H](c2ccc(-c3ccc(F)cc3)cc2)[C@H]1CNC(=O)C1CC1	-16%
COc1ccc2c3c(n(C)c2c1)[C@@H](CO)N(Cc1ccncc1)CC31CN(C(=O)Nc2cccc(F)c2)C1	-9.67%
O=C(Nc1cc(S(=O)(=O)N2CCCCC2)ccc1Cl)C1COc2ccccc2O1 (configuration not stated)	1.13%
CC(C)NC(=O)N[C@@H]1C=C[C@@H](CC(=O)N2CCCCC2)O[C@@H]1CO	-8.74%
C/C=C/c1ccc2c(c1)O[C@H](CN(C)C(=O)Nc1ccc(OC)cc1)[C@@H](C)CN([C@H](C)CO)S2(=O)=O	9.72%
CC(=O)Nc1cccc2c1O[C@@H](CN(C)C(C)=O)[C@@H](C)CN(C)C2=O	-3.62%
O=C(C[C@H]1C=C[C@@H](NC(=O)c2ccc(F)cc2)[C@@H](CO)O1)NCCc1ccncc1	10.9%
C[C@H](CO)N1C[C@H](C)[C@@H](CN(C)Cc2ccc(Cl)c(Cl)c2)Oc2ccc(NC(=O)Cn3cnnn3)cc2CC1=O	-6.99%
O=C(C[C@H]1CC[C@@H]2[C@H](COC[C@@H](O)CN2CC2CC2)O1)NCC1CC1	-7.99%
C[C@@H]1COCc2cnnn2CC[C@H](Cc2ccccc2)C(=O)N1	-8.72%
CCC(=O)N1CC2(C1)[C@@H](c1ccccc1)[C@H](CO)N2CC1CCOCC1	-2.08%
Cc1ccccc1S(=O)(=O)N[C@@H]1CC[C@@H](CCNS(=O)(=O)c2cccc(F)c2)O[C@H]1CO	-1.75%
CO[C@H]1CN(C)C(=O)c2ccc(NC(=O)C3CC3)cc2OC[C@@H](C)N(C(=O)c2ccccn2)C[C@@H]1C	2.68%
COC(=O)C[C@H]1CC[C@@H]2[C@@H](COc3ccc(NC(=O)Nc4ccc(Cl)cc4)cc3C(=O)N2C)O1	-17.5%
C[C@@H]1CC=CC[C@H](c2ccc(F)cc2)NC(=O)[C@@H](Cc2ccccc2)N(C)C(=O)c2ccccc2O1 (mixture of isomers)	7.06%
O=C(NC1=CC(=O)c2ccccc2C1=O)c1ccccc1	62.2% (active)
CO[C@H]1CN(C)C(=O)c2cc(NS(=O)(=O)c3ccccc3)ccc2OC[C@@H](C)N(Cc2nccs2)C[C@@H]1C	-0.524%
CN(C)CC(=O)N[C@@H]1CC[C@H](CCn2cc(C3CCCC3)nn2)O[C@H]1CO	5.53%
CCCNC(=O)C[C@H]1CC[C@@H]2[C@H](COc3ccc(NC(=O)c4ccc(OC)cc4)cc3C(=O)N2C)O1	10.3%
O=C(Cc1ccncc1)N1CC[C@@H]2[C@@H](CO)Nc3ccc(C4=CCCCC4)cc3[C@@H]21	-5.08%
CS(=O)(=O)N1C[C@@H]2C(c3ccccc3)[C@H](C1)N2CC(F)(F)F (some centres not stated)	-13.1%
CC(=O)Nc1ccc2c(c1)CC(=O)N(C)C[C@H](C)[C@H](CN(C)S(C)(=O)=O)O2	-0.444%
O=C(C[C@@H]1CC[C@@H](NC(=O)C2CC2)[C@@H](CO)O1)NCc1ccccc1Cl	-5.16%

Structure (SMILES)	inhibition
COC(=O)c1nc(NC(=O)c2ccccc2)n[nH]1	5.02%
O=C(Nc1cc(F)ccc1F)N[C@H]1CC[C@H](CCn2cc(C3CCCC3)nn2)O[C@@H]1CO	-1.92%
CCCNC(=O)Nc1ccc2c(c1)C(=O)N(C)[C@H]1CC[C@H](CC(=O)NC3CCC3)O[C@H]1CO2	-3.4%
Cc1cccc(-n2ncc(Cl)c(Cl)c2=O)c1	51.7% (active)
O=C(NC[C@@H]1[C@@H](c2ccccc2)[C@@H](CO)N1Cc1ccccn1)C1CCC1	-14.4%
CCCN1C[C@@H](C)[C@@H](OC)CN(C)C(=O)c2cc(NC(=O)Nc3cccc(F)c3)ccc2OC[C@@H]1C	-5.97%
O=C(C1CCOCC1)N1CC(=O)N2[C@H](CO)[C@@H](c3ccc(C#CC4CCCC4)cc3)[C@H]2C1	-4.97%
COc1ccc2c3c([nH]c2c1)[C@@H](CO)N(Cc1ccccc1)CC31CCN(Cc2cncnc2)CC1	-11.5%
COCC(=O)N(C)C[C@H]1[C@@H](c2ccccc2)[C@H](CO)N1C(=O)Cc1ccncc1	-3.58%
CN(C)C(=O)c1ccc(-c2ccc(C3[C@@H]4CN(S(=O)(=O)c5cccc(Cl)c5)C[C@H]3N4)cc2)cc1 (some centres not stated)	-2.13%
COCC(=O)Nc1ccc2c(c1)OC[C@@H](C)N(Cc1ccccc1C(=O)O)C[C@@H](C)[C@H](OC)CN(C)C2=O	-5.62%
COc1ccccc1S(=O)(=O)N1C[C@@H](O)COC[C@H]2O[C@H](CC(=O)O)CC[C@@H]21	-7.66%
COc1ccc2c3c(n(C)c2c1)[C@H](CO)N(C)CC31CN(S(=O)(=O)c2cccc(C)c2)C1	11.9%
O=C(C1CCCCC1)N1CC2(C1)[C@H](c1ccccc1)[C@H](CO)N2CC1CCCC1	-10.3%
Cc1ccc(Nc2nnc(SCc3ccccc3)s2)cc1	30.3% (active)
CNC[C@H]1Oc2ccccc2CC(=O)N(C)C[C@H]1C	-0.894%
C[C@H](CO)N1C[C@H](C)[C@@H](CN(C)Cc2ccncc2)Oc2cc(Br)ccc2S1(=O)=O	-7.26%
CNC[C@@H]1Oc2ccc(N(C)C)cc2CC(=O)N(C)C[C@@H]1C	2.18%
Cc1ccc(Nc2nc(N)nc(CSc3nnc(C)s3)n2)cc1	-6.84%
Cc1cccc(-n2ncc3c(=O)[nH]c(SCC(=O)Nc4cc(C)on4)nc32)c1	-0.734%
C/C=C/c1ccc(C2[C@H]3CNC[C@@H]2N3CC2CCOCC2)cc1 (some centres not stated)	3.6%
